From ChEMBL document CHEMBL1121809, “Cyclic guanidines. 14. Imidazo[1,2-a]thienopyrimidin-2-one derivatives as blood platelet aggregation inhibitors” (J Med Chem, 1981)

Legend:
[1] = organism: Rattus norvegicus; test: In vitro inhibition of ADP-induced blood platelet aggregation; format: functional
Procedure, shortened: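 Rat carotid citrated blood was spun at 230g for 7 min to give PRP, adjusted with PPP to about 5 × 10⁵ platelets/μL. Compound in saline or MeOH was added before 10 μM ADP in Tris-HCl/NaCl pH 7.4 with CaCl₂. Aggregation was read at 30 °C, 1100 rpm, as maximal ΔA. EC50 is the concentration giving 50% inhibition.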

[2] = organism: Rattus norvegicus; test: In vitro inhibition of collagen-induced blood platelet aggregation; format: functional
Procedure, shortened: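 Rat PRP (about 5 × 10⁵ platelets/μL) was preincubated with compound added in saline or MeOH. Aggregation was started with bovine tendon collagen suspension in Tris buffer (absorbance 0.270 at 420 nm; lag 2–3 min). Read at 30 °C, 1100 rpm, as initial maximal rate ΔA/min. EC50 is the concentration giving 50% inhibition.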

[3] = tested on: Rattus norvegicus; test: (§1) Ex vivo inhibition of collagen-induced blood platelet aggregation in rat was measured 2 hr after oral administration of 50 mg/kg; format: functional
Procedure, shortened: (§2)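 Overnight-fasted rats were dosed orally at (50 mg/10 mL)/kg in 0.5% Tween 80; controls got vehicle at 10 mL/kg. PRP was made from carotid citrated blood 2 h later under pentobarbital. Collagen suspension (absorbance 0.270 at 420 nm) drove aggregation at 30 °C, 1100 rpm. Read-out was the initial maximal rate of absorbance fall (ΔA/min). Inhibition percent is versus controls; 5–7 rats, mean ± SD.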

[4] = tested on: Rattus norvegicus; test: Ex vivo inhibition of collagen-induced blood platelet aggregation in rat was measured 2 hr after administration of vehical alone; format: functional; procedure, shortened: as §2
[5] = tested on: Rattus norvegicus; test: as §1; format: functional; parameters: scale not given here; procedure, shortened: as §2
[6] = organism: Rattus norvegicus; test: Inhibition of collagen-induced blood platelet aggregation in rat after 3 hrs; format: functional
Procedure, shortened: (§3)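 Fasted rats received one oral 50 mg/kg dose in 0.5% Tween 80, and PRP was prepared 3, 6 or 24 h later; vehicle controls were bled at 3 h. Collagen-induced aggregation was read as initial maximal rate ΔA/min at 30 °C. Percent inhibition is versus controls; 5–7 animals, mean ± SD.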

[7] = organism: Rattus norvegicus; test: Inhibition of collagen-induced blood platelet aggregation in rat after 24 hr; format: functional; procedure, shortened: as §3
[8] = organism: Rattus norvegicus; test: Inhibition of collagen-induced blood platelet aggregation in rat after 6 hrs; format: functional; procedure, shortened: as §3
[9] = organism: Rattus norvegicus; test: Inhibition of ADP-induced blood platelet aggregation in rat after 3 hr; format: functional
Procedure, shortened: (§4)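 This is an ex vivo time course after a single oral 50 mg/kg dose in 0.5% Tween 80 to fasted rats, with PRP made at 3, 6 or 24 h; controls got vehicle 3 h before blood collection. ADP (10 μM) aggregation was read as extent ΔA at 30 °C. Percent inhibition is versus controls; 5–7 animals, mean ± SD.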

[10] = organism: Rattus norvegicus; test: Inhibition of ADP-induced blood platelet aggregation in rat after 24 hr; format: functional; procedure, shortened: as §4
[11] = organism: Rattus norvegicus; test: Inhibition of ADP-induced blood platelet aggregation in rat after 6 hr; format: functional; procedure, shortened: as §4
[12] = tested on: Rattus norvegicus; test: Effect on heart rate in rat after an oral dose at 50 mg/kg (3h after dose); format: functional
Procedure, shortened: (§5)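 Male Wistar-Imamichi rats, 250 g, were given the compound orally at (50 mg/7.5 mL)/kg as a suspension in 0.5% CMC or 0.5% Tween 80. Systolic pressure and heart rate were taken by tail-cuff after prewarming at 55–60 °C for 3 min, before dosing and at set times after. Five rats per group, mean ± SD. Pressure is reported as decrease and heart rate as percent change.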

[13] = tested on: Rattus norvegicus; test: Effect of compound on heart rate in rat after an oral dose at 50 mg/kg; format: functional; procedure, shortened: as §5
[14] = tested on: Rattus norvegicus; test: Effect on heart rate in rat after an oral dose at 50 mg/kg (1h after dose); format: functional; procedure, shortened: as §5
[15] = tested on: Rattus norvegicus; test: Effect on heart rate in rat after an oral dose at 50 mg/kg (4h after dose); format: functional; procedure, shortened: as §5
[16] = tested on: Rattus norvegicus; test: Effect on systolic blood pressure in rat after an oral dose at 50 mg/kg (1h after dose); format: functional, Artery; procedure, shortened: as §5
[17] = tested on: Rattus norvegicus; test: Effect on systolic blood pressure in rat after an oral dose at 50 mg/kg (5h after dose); format: functional, Artery; procedure, shortened: as §5
[18] = tested on: Rattus norvegicus; test: Effect on systolic blood pressure in rat after an oral dose at 50 mg/kg; format: functional, Artery; procedure, shortened: as §5
[19] = tested on: Rattus norvegicus; test: Effect on systolic blood pressure in rat after an oral dose at 50 mg/kg (3h after dose); format: functional, Artery; procedure, shortened: as §5

SMILES	EC50 [1] [µM]	EC50 [2] [nM]	Delta A/min [3]	Delta A/min [4]	Delta A/min [5]	other results
CN1C(=O)CN2Cc3c(sc4c3CCCC4)N=C21	> 250	> 250000				
Cc1sc2c(c1Cl)CN1C(=N2)NC(=O)C1C (stereo not given)	150	900				
Cc1sc2c(c1C)CN1C(=N2)NC(=O)C1C.Cl (stereo not given)	20	130		0.183	0.076 ΔA/min	
O=C1CN2Cc3cscc3N=C2N1	> 250	90000				
CC(C)(C)C1CCc2c(sc3c2CN2CC(=O)NC2=N3)C1.Cl (stereo not given)	27	250		0.117	4000	
CCC1C(=O)NC2=Nc3sc4c(c3CN21)CCCC4 (stereo not given)	> 250	60000				
Cl.O=C1CN2Cc3sccc3N=C2N1	> 250	10000		0.308	0.256 ΔA/min	
O=C1CN2Cc3c(sc4c3COc3ccccc3-4)N=C2N1	34	1600				
O=C1CN2Cc3ccsc3N=C2N1	> 250	> 250000				
Cl.O=C1CN2Cc3c(-c4ccccc4)csc3NC2=N1	120	20000	0.198 ΔA/min			
Cc1cc2c(s1)N=C1NC(=O)C(C)N1C2 (stereo not given)	230	10000				
Cc1cc2c(s1)CN1CC(=O)NC1=N2.Cl	250	12000		0.228	0.217 ΔA/min	
CCCCC1C(=O)NC2=Nc3sc4c(c3CN21)CCCC4 (stereo not given)	> 250	> 250000				
Cl.O=C1CN2Cc3c(sc4c3CCC4)N=C2N1	40	250	0.072 ΔA/min			
O=C1CN2Cc3c(sc4c3CCCC4Cc3ccccc3)N=C2N1 (stereo not given)	160	4000				
Cc1sc2c(c1Cl)CN1CC(=O)NC1=N2.Cl	36	17000	0.28 ΔA/min			
Cl.O=C1CN2C=c3c4c(sc3=NC2=N1)CCCC4	250	84000		0.183	0.047 ΔA/min	Delta A/min [6]: 0.068; Delta A/min [7]: 0.185; Delta A/min [8]: 0.195
Cc1cc2c(s1)NC1=NC(=O)CN1C2.Cl	125	35000	0.162 ΔA/min			
CC1CCc2c(sc3c2CN2C(=N3)NC(=O)C2C)C1.Cl (stereo not given)	32	200		0.207	152000	

Molecules with a lower EC50 [1], results first:

EC50 [1] [µM]	EC50 [2] [nM]	SMILES	Delta A/min [3]	Delta A/min [4]	Delta A/min [5]	other results
19	15000	Cc1csc2c1CN1CC(=O)NC1=N2.Cl	0.188 ΔA/min			
4.2	2200	Cl.O=C1CN2Cc3c(sc4c3CCC(OCc3ccccc3)C4)N=C2N1 (stereo not given)		0.117	42000	
5	1000	Cc1sc2c(c1C)CN1CC(=O)NC1=N2.Cl	0.073 ΔA/min			Delta A/min [6]: 0.094; Delta A/min [7]: 0.164; Delta A/min [8]: 0.153; Delta A/min [9]: 0.173; Delta A/min [10]: 0.168; Delta A/min [11]: 0.168
2	620	CC1CCc2c(sc3c2CN2CC(=O)NC2=N3)C1.Cl (stereo not given)		0.178	0	
3	30	CC1CCCc2c1sc1c2CN2C(=NC(=O)C2C)N1.Cl (stereo not given)		0.183	0.047 ΔA/min	
0.58	80	CCCc1sc2c(c1C)CN1CC(=O)NC1=N2.Cl	0.09 ΔA/min			Delta A/min [6]: 0.09; Delta A/min [7]: 0.242; Delta A/min [8]: 0.213; Delta A/min [9]: 0.128; Delta A/min [11]: 0.154
2	540	Cl.O=C1CN2Cc3c(sc4c3CCSC4)N=C2N1		0.178	0	
13.5	29000	Cl.Cl.O=C1CN2Cc3c(sc4c3CCN(Cc3ccccc3)C4)N=C2N1		0.186	121000	
1.3	200	Cl.O=C1CN2Cc3c(sc4c3CCOC4)N=C2N1		0.171	113000	
19	900	Cl.O=C1CN2Cc3c(sc4c3CCc3ccccc3-4)N=C2N1		0.207	0.191 ΔA/min	
1.2	120	CCOC(=O)N1CCc2c(sc3c2CN2CC(=O)NC2=N3)C1.Cl		0.171	115000	Delta A/min [6]: 120000; Delta A/min [7]: 30000; Delta A/min [8]: 0.072
0.53	180	CC1CCCc2c1sc1c2CN2CC(=O)N=C2N1.Cl (stereo not given)	0			Delta A/min [6]: 0; Delta A/min [7]: 0.116; Delta A/min [8]: 0.036; Delta A/min [9]: 0.053; Delta A/min [10]: 0.118; Delta A/min [11]: 0.079
2	190	CCCCCc1sc2c(c1C)CN1CC(=O)NC1=N2.Cl	0.002 ΔA/min			
17	3500	Cc1scc2c1CN1CC(=O)NC1=N2.Cl		0.29	0.198 ΔA/min	
5.3	150	Cl.O=C1CN2Cc3c(sc4ccccc34)N=C2N1		0.183	0.092 ΔA/min	
3	2200	CCCc1c(CC)sc2c1CN1CC(=O)NC1=N2.Cl	0.008 ΔA/min			
4.2	1900	Cc1c(Cl)sc2c1CN1CC(=O)NC1=N2.Cl	0.222 ΔA/min			Delta A/min [6]: 0.077; Delta A/min [7]: 0.166; Delta A/min [8]: 0.166; Delta A/min [9]: 0.106; Delta A/min [10]: 0.122; Delta A/min [11]: 0.121
2	100	Cl.O=C1CN2Cc3c(sc4c3CCC(O)C4)N=C2N1 (stereo not given)		0.117	2000	
1.2	160	Cl.O=C1CN2Cc3c(sc4c3SCCC4)NC2=N1		0.171	0.125 ΔA/min	
12	1200	CN(C(=O)CCCOc1ccc2[nH]c(=O)ccc2c1)C1CCCCC1 [CILOSTAMIDE]				Change in heart rate [12]: 20%; Change in heart rate [13]: 26%; Change in heart rate [14]: 22%; Change in heart rate [15]: 21%; Decrease in blood pressure [16]: 1; Decrease in blood pressure [17]: -1; Initial blood pressure [18]: 125 mmHg; Decrease in blood pressure [19]: -1
18	170	Cl.O=C1CN2Cc3c(sc4c3CCCCC4)N=C2N1	0.202 ΔA/min			
